Results gathered from unrelated publications.
Protocols differ between the studies behind these lines.
Slc6a3: Sodium-dependent dopamine transporter (Slc6a3, Rattus norvegicus, UniProt P23977)
Antigen peptide transporter 1/Antigen peptide transporter 2: Antigen peptide transporter 1/Antigen peptide transporter 2 (Homo sapiens, UniProt Q03518+Q03519)

CNC(C)C(=O)c1cccc(Cl)c1 (centres unmarked)  IC50 (Slc6a3; transporter uptake; inhibitor; radiometric): 0.342 µM
CSCC[C@H](NC(=O)[C@@H]1CCCN1C(=O)[C@H](CCCNC(=N)N)NC(=O)[C@H](CC(C)C)NC(=O)[C@@H]1CCCN1C(=O)[C@@H](NC(=O)[C@H](C)N)C(C)C)C(=O)N[C@H](C(=O)N[C@@H](Cc1ccc(O)cc1)C(=O)N[C@@H](C)C(=O)O)[C@@H](C)O  IC50 (Antigen peptide transporter 1/Antigen peptide transporter 2; ligand displacement): 5 µM
COc1ccc2cccc(C(CO)CNC(=O)CF)c2c1 (centres unmarked)  EC50 (Melatonin receptor type 1B (MTNR1B, Homo sapiens, UniProt P49286); cAMP; agonist; TR-FRET): 0.0178 µM
CC[C@H](C)[C@H](NC(=O)[C@H](C)NC(=O)CN)C(=O)N[C@@H](CC(=O)O)C(=O)N[C@@H](CCCCN)C(=O)N1CCC[C@H]1C(=O)N[C@H](C(=O)N[C@@H](CC(C)C)C(=O)N[C@@H](CCCCN)C(=O)O)[C@@H](C)CC  IC50 (Antigen peptide transporter 1/Antigen peptide transporter 2; ligand displacement): 8.2 µM
CC(NC(C)(C)C)C(=O)c1ccccc1 (centres unmarked)  IC50 (Slc6a3; transporter uptake; inhibitor; radiometric): 1.31 µM
COC(=O)C(NC(=O)c1cn(CCCCCO)c2ccccc12)C(C)(C)C (centres unmarked)  IC50 (Cannabinoid receptor 1 (Cnr1, Rattus norvegicus, UniProt P20272); ligand displacement; radioligand; cell membranes): 0.105 µM
O=c1c(O)c(-c2ccc(O)c(O)c2)oc2cc(O)cc(O)c12  IC50 (CX3C chemokine receptor 1 (CX3CR1, Homo sapiens, UniProt P49238); β-arrestin recruitment; antagonist): 4.5 µM
CC[C@H](C)[C@H](NC(=O)[C@H](CC(C)C)NC(=O)[C@@H](N)CO)C(=O)NCC(=O)N[C@@H](CCCCN)C(=O)N[C@H](C(N)=O)C(C)C  EC50 (Proteinase-activated receptor 2 (F2RL1, Homo sapiens, UniProt P55085); calcium signal; agonist): 5.8 µM
